Compound activity from PubChem BioAssay.
Shown are actives, neighbours in structure and some others; about 3.9% of the full set was active somewhere.
NS3 helicase inh: HCV NS3 helicase inhibition | NS3 helicase DNA unwinding, Cy5 molecular beacon fluorescence | inhibition, % at 10.9 µM | 0.56% of 290,000 active;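 active = inhibition above the mean of all tested compounds plus 3 SD, set per campaign, cut at about 35% in these data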;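 also: 0% = DMSO wells and 100% = thioflavine S control wells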
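System: HCV NS3 helicase fragment; control set: DMSO and thioflavine S; technique: Cy5 fluorescence at 0 and 60 min, beacon hairpin quenching; reagent: beacon DNA duplex substrate plus ATP; replicates: singlicate; schedule: 1 h reaction at 25 °C, ATP-initiated; medium: MOPS buffer pH 6.5 with MgCl2, DTT, Tween20, BSA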
HSP90 refold inh: HSP90 refolding inhibition in rabbit reticulocyte lysate; luciferase refolding luminescence, 3 h; inhibition, % at 5.6 µM; 0.91% of 290,000 active;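 active = inhibition above the screen-wide mean plus 3 SD, computed separately per campaign, cut at about 16% in these data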;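 also: 0% = DMSO wells and 100% = 60 µM geldanamycin wells; inhibitors lower the luminescence because luciferase stays unfolded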
HCV core dimer: blocks dimerization of HCV core protein | TR-FRET GST/Flag-core106 dimerization, 1536-well | inhibition, % at 5 µM | 0.33% of 300,000 active;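 active = inhibition above the mean of all tested compounds plus 3 SD, set per screening campaign, cut at about 45% in these data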
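Material: Tagged HCV core106 pair (GST and Flag) | Amount: GST-core106 13.5 nM, Flag-core106 17 nM | Medium: KF-containing HEPES buffer, pH 7.45, DTT, CHAPS, BSA | Reagent: Eu donor and XL665 acceptor anti-tag antibodies | Schedule: 4 h at 22.5 °C | Technique: Time-resolved FRET, ex 340 nm, em 617 and 671 nm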
HSF-1 act: increases HSF-1 driven luciferase reporter signal | NIH3T3-HGL HSF-1 luciferase reporter, MG132, 8 h; 100% = twice DMSO control signal | AID 504408 | activation, % at 9 µM | 1.7% of 300,000 active;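 active = mean replicate activation of at least 50% with a set share of replicates each reaching 50%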;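 also: 0% = median of the neutral control wells and 100% = twice that signal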
FID counter: counter-screen for HCV NS3 helicase inhibitors: DNA intercalator displacement. DNA fluorescent intercalator displacement, fluorescence. inhibition, % at 7.9 µM. 0.17% of 290,000 active. AID 1845; in the data active = inhibition above about 37%;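 also: 0% = vehicle and 100% = reference compound; higher means more ethidium bromide displaced from hairpin DNA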
HSF1 inh: HSF1 inhibition; NIH3T3-HGL HSE-luciferase, MG132-induced, luminescence 8 h; stronger effect = lower value; activity change, negative = inhibition, % at 7.5 µM (by protocol); 0.77% of 300,000 active; AID 2098;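 active = more than half of replicate wells show activity change below -50%, luminescence cut by over half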;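 also: luciferase reports HSF-1 transcriptional activity via heat shock element; 0% = median of DMSO wells and -100% = zero luminescence signal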
* = called active by the depositor; ? = inconclusive; / = not tested or not shown.

SMILES	NS3 helicase inh	HSP90 refold inh	HCV core dimer	HSF-1 act	FID counter	HSF1 inh
Cc1nc2cc(NCc3nc4ccccc4n3Cc3ccccc3)ccc2n1C	-83	16*	-9	-4	17	7
C/C(=N\OCC(=O)Nc1ccccc1Br)c1cccs1	0	-1	5	22	-14	2
COc1ccc(-c2c3c(nc4sc(C(=O)Nc5ccccc5)c(N)c24)CCC3)cc1	1	-4	15	14	-10	19
O=C(Nc1nc(-c2ccccn2)cs1)c1cc(Cl)ccc1[N+](=O)[O-]	9	2	15	70*	-3	34
Cc1cc(C)n(-c2ccc(NC(=O)C3CCN(Cc4ccc(C)o4)CC3)cc2)n1	-1	-5	1	-3	2	0
Cc1cc(C)c(S(=O)(=O)N/N=C/c2ccc3c(c2)OCO3)c(C)c1	-14	-3	/	-64	-19	-55*
Cc1c(Cl)ccc(S(=O)(=O)N2CCN=C2c2ccccc2)c1Cl	4	-1	5	-4	-4	-12
Clc1ccc(-n2c(SCc3nc4ccccc4[nH]3)nnc2-c2ccncc2)cc1	-3	0	-5	2	-23	3
S=c1[nH]cc(-c2ccccc2)n1-c1ccccc1Cl	-3	0	-7	57*	-5	15
COCCn1c(C)cc(C(=O)COC(=O)c2cc3c(s2)CCC3)c1C	22	-3	79*	22	-26	19
O=C(c1ccc2c3n(nc2c1)-c1ccc(Cl)cc1CO3)N1CCCCC1	/	/	-1	6	/	12
COc1ccccc1OCCCOc1ccc(C)cc1Br	-5	-4	-10	57*	-4	35
O=C(Nc1nccs1)c1cc(-c2ccncc2)nc2ccccc12	13	-9	56*	-16	4	-7
CC1CC(C)CN(S(=O)(=O)c2ccc3c(c2)NC(=O)C(C)C(=O)N3)C1 (stereo unspecified)	6	-2	1	-10	-21	-2
O=C(COC(=O)c1ccccc1Oc1ccccc1)NCc1ccco1	17	0	74*	1	-14	2
COc1cc(C(=O)NCCC(=O)NC2CCC(C)CC2)cc(OC)c1OC (stereo unspecified)	23	1	-16	18	-34	-3
CC(=O)c1ccc(N=C2C(=O)Nc3ccccc32)cc1	-1	-2	7	62*	-3	47
O=C(CSc1nnc(-c2cccs2)o1)N1CCCc2ccccc21	5	5	5	68*	-6	17
COc1ccc(C(C(=O)NC(C)(C)C)N(Cc2ccco2)C(=O)CCC(=O)Nc2ccccn2)cc1 (stereo unspecified)	-7	2	6	-27	-35	-10
Cc1ccccc1-n1c(=O)cc(N2CCN(C(=O)c3ccco3)CC2)[nH]c1=O	10	1	-13	-3	-5	-3
COc1ccc(C)c2sc(NC(=O)C3=COCCO3)nc12	-5	1	0	-76	-5	-69*
O=C(C[n+]1cc(-c2ccccc2)n2c1CCC2)Nc1nc(-c2ccccc2)cs1	-62	7	-11	17	38*	9
O=C(OCC(=O)N1CCc2ccccc2C1)c1cccs1	-6	-2	-2	80*	-7	55
Cc1ccc(S(=O)(=O)NNC(=O)c2sccc2-n2cccc2)cc1	-4	-1	0	24	-8	8
Brc1ccc(CSc2nnc(-c3ccccn3)n2Cc2ccco2)cc1	-7	2	6	145*	-28	105
SMILES	NS3 helicase inh	HSP90 refold inh	HCV core dimer	HSF-1 act	FID counter	HSF1 inh
CCOC(=O)CCS(=O)(=O)c1nc(-c2ccccc2)cc(C(F)(F)F)n1	10	5	-1	12	-12	?
C(=N\Nc1nc2ccccc2s1)/c1ccco1	5	6	-9	65*	-1	41
O=C(OCC(=O)c1cccs1)c1ccccc1	6	-3	-6	42	-1	18
CCOC(=O)c1c(NC(=O)CSc2nnnn2-c2ccccc2)sc2c1CC(C)(C)NC2(C)C	-51	5	9	34	41*	11
Cc1c(NC(=O)c2cc(=O)[nH]c(=O)[nH]2)c(=O)n(-c2ccccc2)n1C	-3	3	1	2	-3	-11
Cc1ccc(C(=O)N2CCSCC2)cc1	-2	17*	1	-1	0	-3
O=c1[nH]c(CSc2ccccn2)nc2c1cnn2-c1ccccc1	3	1	-1	57*	-5	27
CCn1c(C)nc2cc(C(=O)NNC(=S)NC(=O)c3ccccc3)ccc21	5	-3	-2	-60	-16	-53*
Cc1ccc(-c2cc(C(=O)N3CCN(c4ccc(F)cc4)CC3)c3ccccc3n2)o1	18	1	49*	2	-31	13
Cc1ccc2c(c1)c1c3n2CCN(C(=O)CN2CCN(C)CC2)C3CCC1 (stereo unspecified)	-6	3	-12	-9	11	-7
CC(C)c1nnc(NC(=O)c2nc(S(=O)(=O)Cc3ccccc3)ncc2Cl)s1	6	8	-3	-87	-40	-86*
COC1(OC)C(/C=C/c2ccc(Cl)cc2)C(C#N)(C#N)C1(OC)OC (stereo unspecified)	14	6	5	99*	-22	80
COc1ccc(S(=O)(=O)c2cnc3ccc(OC)cc3c2N2CCC3(CC2)OCCO3)cc1	-16	5	7	28	-20	-1
CC(C(=O)Nc1ccccc1Br)N1c2cccc3cccc(c23)S1(=O)=O (stereo unspecified)	-13	-2	14	67*	-22	35
C/C(CC(=O)Nc1ccc(C)c(Cl)c1)=N\NC(=O)c1ccccn1	3	9	-7	206*	-22	136
CCOc1cc(CNc2ncn[nH]2)ccc1OCC(=O)NC(C)(C)C	-6	2	4	-4	-2	-1
COc1ccc(CCNC(=O)CN(c2cc([N+](=O)[O-])ccc2OC)S(C)(=O)=O)cc1OC	5	-3	2	12	-1	3
O=C(Cc1ccccc1)Nc1cc(Cl)ccc1Sc1ccccc1	0	2	-2	58*	-3	29
COc1cccc(C(=O)Nc2cccc(SC)c2)c1	-1	-3	2	62*	-5	37
COc1ccc(OC)c(-c2cc(C(=O)N/N=C/c3cc(OC)c(OC)cc3OC)c3ccccc3n2)c1	/	/	8	-72	/	-69*
